From ChEMBL document CHEMBL1137696, “Preparation and in vitro evaluation of benzylsulfanyl benzoxazole derivatives as potential antituberculosis agents” (2009)
Values after ≈ are worked out from the molar mass of the structure shown.

Key:
Format in all cases: functional
Mycobacterium kansasii [1] = test: Antimycobacterial activity against Mycobacterium kansasii 6509/96 after 14 days by micromethod; details: 6509/96, 336 h
Summary of the method: (§1)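 Micromethod MIC in Šula semisynthetic medium, with compounds added as DMSO solutions at 1000, 500, 250, 125, 62, 32, 16, 8, 4 and 2 µmol/L. Cultures were incubated at 37 °C, and M. kansasii was read at 7, 14 and 21 days. MIC is the lowest concentration at which mycobacterial growth was inhibited. INH served as standard. Strain 6509/96 was a clinical isolate.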

Mycobacterium avium [2] = test: Antimycobacterial activity against Mycobacterium avium CNCTC My 330/88 after 21 days by micromethod; details: CNCTC My 330/88, 504 h
Summary of the method: (§2)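 MIC by micromethod in Šula semisynthetic medium. Compounds added as DMSO solutions at 1000, 500, 250, 125, 62, 32, 16, 8, 4 and 2 µmol/L. Incubated at 37 °C and read at 14 and 21 days. MIC taken as the lowest concentration that inhibited mycobacterial growth, expressed in µmol/L. INH run as standard. Strains from CNCTC.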

[3] = test system: Mycobacterium tuberculosis; test: Antimycobacterial activity against Mycobacterium tuberculosis CNCTC My 331/88 after 14 days by micromethod; details: CNCTC My 331/88, 336 h; summary of the method: as §2
[4] = test system: Mycobacterium tuberculosis; test: Antimycobacterial activity against Mycobacterium tuberculosis CNCTC My 331/88 after 21 days by micromethod; details: CNCTC My 331/88, 504 h; summary of the method: as §2
Mycobacterium avium [5] = test: Antimycobacterial activity against Mycobacterium avium CNCTC My 330/88 after 14 days by micromethod; details: CNCTC My 330/88, 336 h; summary of the method: as §2
Mycobacterium kansasii [6] = test: Antimycobacterial activity against Mycobacterium kansasii CNCTC My 235/80 after 21 days by micromethod; details: CNCTC My 235/80, 504 h; summary of the method: as §1
Mycobacterium kansasii [7] = test: Antimycobacterial activity against Mycobacterium kansasii CNCTC My 235/80 after 14 days by micromethod; details: CNCTC My 235/80, 336 h; summary of the method: as §1
Mycobacterium kansasii [8] = test: Antimycobacterial activity against Mycobacterium kansasii 6509/96 after 21 days by micromethod; details: 6509/96, 504 h; summary of the method: as §1
Mycobacterium kansasii [9] = test: Antimycobacterial activity against Mycobacterium kansasii CNCTC My 235/80 after 7 days by micromethod; details: CNCTC My 235/80, 168 h; summary of the method: as §1
Mycobacterium kansasii [10] = test: Antimycobacterial activity against Mycobacterium kansasii 6509/96 after 7 days by micromethod; details: 6509/96, 168 h; summary of the method: as §1

SMILES	MIC (Mycobacterium kansasii [1]) [µM]	MIC (Mycobacterium avium [2]) [µM]	MIC [3] [µM]	MIC [4] [µM]	MIC (Mycobacterium avium [5]) [µM]	MIC (Mycobacterium kansasii [6]) [µM]	MIC (Mycobacterium kansasii [7]) [µM]	MIC (Mycobacterium kansasii [8]) [µM]	MIC (Mycobacterium kansasii [9]) [µM]	MIC (Mycobacterium kansasii [10]) [µM]
FC(F)(F)c1cc(CSc2nc3ccccc3o2)cc(C(F)(F)F)c1	32 (≈ 12.1 µg/mL)	> 125	62 (≈ 23.4 µg/mL)	125 (≈ 47.2 µg/mL)	> 125	125 (≈ 47.2 µg/mL)	62 (≈ 23.4 µg/mL)	62 (≈ 23.4 µg/mL)	62 (≈ 23.4 µg/mL)	32 (≈ 12.1 µg/mL)
Brc1cccc(CSc2nc3ccccc3o2)c1	32 (≈ 10.2 µg/mL)	32 (≈ 10.2 µg/mL)	125 (≈ 40 µg/mL)	250 (≈ 80.1 µg/mL)	32 (≈ 10.2 µg/mL)	62 (≈ 19.9 µg/mL)	32 (≈ 10.2 µg/mL)	62 (≈ 19.9 µg/mL)	32 (≈ 10.2 µg/mL)	32 (≈ 10.2 µg/mL)
Clc1cccc(CSc2nc3ccccc3o2)c1	32 (≈ 8.82 µg/mL)	32 (≈ 8.82 µg/mL)	62 (≈ 17.1 µg/mL)	125 (≈ 34.5 µg/mL)	32 (≈ 8.82 µg/mL)	62 (≈ 17.1 µg/mL)	32 (≈ 8.82 µg/mL)	62 (≈ 17.1 µg/mL)	32 (≈ 8.82 µg/mL)	32 (≈ 8.82 µg/mL)
FC(F)(F)c1ccc(CSc2nc3ccccc3o2)cc1	32 (≈ 9.9 µg/mL)	62 (≈ 19.2 µg/mL)	125 (≈ 38.7 µg/mL)	125 (≈ 38.7 µg/mL)	62 (≈ 19.2 µg/mL)	125 (≈ 38.7 µg/mL)	62 (≈ 19.2 µg/mL)	62 (≈ 19.2 µg/mL)	32 (≈ 9.9 µg/mL)	16 (≈ 4.95 µg/mL)
Fc1cccc(CSc2nc3ccccc3o2)c1	32 (≈ 8.3 µg/mL)	32 (≈ 8.3 µg/mL)	62 (≈ 16.1 µg/mL)	125 (≈ 32.4 µg/mL)	32 (≈ 8.3 µg/mL)	125 (≈ 32.4 µg/mL)	62 (≈ 16.1 µg/mL)	62 (≈ 16.1 µg/mL)	32 (≈ 8.3 µg/mL)	32 (≈ 8.3 µg/mL)
NNC(=O)c1ccncc1 [ISONIAZID]	2 (≈ 0.274 µg/mL)	> 250	0.5 (≈ 0.0686 µg/mL)	1 (≈ 0.137 µg/mL)	> 250	> 250	> 250	4 (≈ 0.549 µg/mL)	> 250	2 (≈ 0.274 µg/mL)
Fc1ccc(CSc2nc3ccccc3o2)cc1F	62 (≈ 17.2 µg/mL)	125 (≈ 34.7 µg/mL)	125 (≈ 34.7 µg/mL)	125 (≈ 34.7 µg/mL)	62 (≈ 17.2 µg/mL)	125 (≈ 34.7 µg/mL)	125 (≈ 34.7 µg/mL)	125 (≈ 34.7 µg/mL)	62 (≈ 17.2 µg/mL)	32 (≈ 8.87 µg/mL)
Clc1ccccc1CSc1nc2ccccc2o1	62 (≈ 17.1 µg/mL)	125 (≈ 34.5 µg/mL)	> 250	> 250	125 (≈ 34.5 µg/mL)	62 (≈ 17.1 µg/mL)	32 (≈ 8.82 µg/mL)	125 (≈ 34.5 µg/mL)	32 (≈ 8.82 µg/mL)	62 (≈ 17.1 µg/mL)
FC(F)(F)c1cccc(CSc2nc3ccccc3o2)c1	32 (≈ 9.9 µg/mL)	32 (≈ 9.9 µg/mL)	62 (≈ 19.2 µg/mL)	125 (≈ 38.7 µg/mL)	32 (≈ 9.9 µg/mL)	62 (≈ 19.2 µg/mL)	32 (≈ 9.9 µg/mL)	62 (≈ 19.2 µg/mL)	32 (≈ 9.9 µg/mL)	32 (≈ 9.9 µg/mL)
O=[N+]([O-])c1ccccc1CSc1nc2ccccc2o1	> 62	> 125	> 250	> 250	> 125	> 125	125 (≈ 35.8 µg/mL)	> 62	125 (≈ 35.8 µg/mL)	62 (≈ 17.8 µg/mL)
Cc1ccc(CSc2nc3ccccc3o2)cc1	62 (≈ 15.8 µg/mL)	62 (≈ 15.8 µg/mL)	> 500	> 500	32 (≈ 8.17 µg/mL)	125 (≈ 31.9 µg/mL)	62 (≈ 15.8 µg/mL)	125 (≈ 31.9 µg/mL)	62 (≈ 15.8 µg/mL)	62 (≈ 15.8 µg/mL)
Fc1cccc(Cl)c1CSc1nc2ccccc2o1	32 (≈ 9.4 µg/mL)	62 (≈ 18.2 µg/mL)	62 (≈ 18.2 µg/mL)	125 (≈ 36.7 µg/mL)	62 (≈ 18.2 µg/mL)	62 (≈ 18.2 µg/mL)	32 (≈ 9.4 µg/mL)	62 (≈ 18.2 µg/mL)	32 (≈ 9.4 µg/mL)	32 (≈ 9.4 µg/mL)
N#Cc1ccc(CSc2nc3ccccc3o2)cc1	32 (≈ 8.52 µg/mL)	62 (≈ 16.5 µg/mL)	> 62	> 62	62 (≈ 16.5 µg/mL)	> 32	32 (≈ 8.52 µg/mL)	> 32	32 (≈ 8.52 µg/mL)	16 (≈ 4.26 µg/mL)
c1ccc(CSc2nc3ccccc3o2)cc1	125 (≈ 30.2 µg/mL)	125 (≈ 30.2 µg/mL)	250 (≈ 60.3 µg/mL)	500 (≈ 121 µg/mL)	62 (≈ 15 µg/mL)	250 (≈ 60.3 µg/mL)	250 (≈ 60.3 µg/mL)	250 (≈ 60.3 µg/mL)	125 (≈ 30.2 µg/mL)	32 (≈ 7.72 µg/mL)
N#Cc1cccc(CSc2nc3ccccc3o2)c1	62 (≈ 16.5 µg/mL)	62 (≈ 16.5 µg/mL)	125 (≈ 33.3 µg/mL)	125 (≈ 33.3 µg/mL)	62 (≈ 16.5 µg/mL)	125 (≈ 33.3 µg/mL)	62 (≈ 16.5 µg/mL)	62 (≈ 16.5 µg/mL)	32 (≈ 8.52 µg/mL)	32 (≈ 8.52 µg/mL)
O=[N+]([O-])c1ccc(CSc2nc3ccccc3o2)cc1	32 (≈ 9.16 µg/mL)	> 62	> 62	> 125	> 32	> 62	32 (≈ 9.16 µg/mL)	> 32	32 (≈ 9.16 µg/mL)	32 (≈ 9.16 µg/mL)
COc1ccc(CSc2nc3ccccc3o2)cc1	32 (≈ 8.68 µg/mL)	62 (≈ 16.8 µg/mL)	62 (≈ 16.8 µg/mL)	125 (≈ 33.9 µg/mL)	32 (≈ 8.68 µg/mL)	62 (≈ 16.8 µg/mL)	32 (≈ 8.68 µg/mL)	62 (≈ 16.8 µg/mL)	32 (≈ 8.68 µg/mL)	32 (≈ 8.68 µg/mL)
O=[N+]([O-])c1cccc(CSc2nc3ccccc3o2)c1	32 (≈ 9.16 µg/mL)	> 62	> 62	125 (≈ 35.8 µg/mL)	> 32	> 32	> 32	> 32	32 (≈ 9.16 µg/mL)	32 (≈ 9.16 µg/mL)
Clc1ccc(CSc2nc3ccccc3o2)cc1Cl	62 (≈ 19.2 µg/mL)	62 (≈ 19.2 µg/mL)	> 125	> 250	62 (≈ 19.2 µg/mL)	125 (≈ 38.8 µg/mL)	62 (≈ 19.2 µg/mL)	125 (≈ 38.8 µg/mL)	32 (≈ 9.93 µg/mL)	62 (≈ 19.2 µg/mL)
O=[N+]([O-])c1cccc(F)c1CSc1nc2ccccc2o1	> 32	125 (≈ 38 µg/mL)	> 62	> 62	62 (≈ 18.9 µg/mL)	> 32	> 32	> 62	> 32	32 (≈ 9.74 µg/mL)
Brc1ccc(CSc2nc3ccccc3o2)cc1	62 (≈ 19.9 µg/mL)	62 (≈ 19.9 µg/mL)	> 62	> 125	32 (≈ 10.2 µg/mL)	> 62	62 (≈ 19.9 µg/mL)	125 (≈ 40 µg/mL)	32 (≈ 10.2 µg/mL)	32 (≈ 10.2 µg/mL)
